In the library only some 2.9% were active in any assay of this set; here they are far more common.
Arrestin-AP2 inh = inhibitors of beta-arrestin/AP2 binding, primary screen, biochemical, GPCR trafficking, flow cytometry; FITC-arrestin peptide / GST-AP2 beads; AP2 beta2 appendage carries R879A mutation; inhibition, % at 10 µM; hit rate 0.31% among 340,000; AID 504490, 2011;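 active = inhibition above a set limit, near 3 SD of compounds lacking own fluorescence, cut at about 54% in these data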
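System: GST-tagged AP2 beta2-adaptin appendage (R879A) on 4 µm glutathione beads / Reagent: FITC-arrestin peptide, 50 nM / Detection: HyperCyt-sampled flow cytometry, FL1 channel, ex 488/em 535 nm / Timing: 12 min plus 1 h, RT / Buffer or medium: PBS plus Tween 20 (0.05%) and BSA (0.1%)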
NRP1-CendR mod = modulators of CendR peptide binding to NRP-1, primary screen, biochemical, fluorescence polarization, uHTS; FAM-RPARPAR peptide binding to NRP-1; inhibition, % at 25 µM; hit rate 0.85% among 360,000; Neuropilin-1 (Homo sapiens), O14786;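 active = inhibition or corrected inhibition above about 18%, plus a signal ratio from 0.5 to 1.5, limit read from the data, passing the limit was not always enough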
ADAM10 inh = human ADAM10 inhibitors, primary screen, biochemical, QFRET, HTS; Disintegrin and metalloproteinase domain-containing protein 10 (Homo sapiens), O14672; recombinant ADAM10, EDANS/DABCYL FRET peptide cleavage, 3 h; inhibition, % at 7 µM; hit rate 0.62% among 370,000;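 active = inhibition above a per-campaign cutoff equal to the mean of compounds falling between control-based bounds plus 3 SD, cut at about 20% in these data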
ADAM17 inh = ADAM17 inhibitors, primary screen, biochemical, QFRET. Disintegrin and metalloproteinase domain-containing protein 17 (Homo sapiens), P78536. recombinant ADAM17, EDANS/DABCYL FRET peptide cleavage. inhibition, % at 6.95 µM. hit rate 0.83% among 370,000. AID 720648, 2013;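 active = inhibition above the mean of compounds lying between control limits plus 3 SD, set per campaign, cut at about 8.5% in these data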
CaV13 FRET inh = Primary screen for inhibitors of IQ motif and Ca2+-dependent inactivation inhibitor domain binding in CACNA1D, Förster resonance energy transfer in living cells, …; HEK cells, CFP/YFP FRET ICDI-IQ, plate reader, 10 min; percent FRET-ratio fall versus neutral wells; inhibition, % at 12.3 µM; hit rate 0.098% among 340,000; AID 743397;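 active = mean replicate inhibition of at least 30% and at least 1% of replicates passing that level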
FAS TE block = FAS thioesterase domain inhibitors, primary screen, biochemical, fluorescence intensity, uHTS; Fatty acid synthase (Homo sapiens), P49327; recombinant FAS-TE, OMFH fluorogenic substrate, fluorescence endpoint; inhibition, % at 15 µM; hit rate 0.67% among 360,000;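 active = compounds whose normalised, plate-corrected inhibition of enzyme fluorescence in the single-dose primary screen is 50% or more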
Arr AP2 CP1 = inhibitors of arrestin peptide binding to AP2, confirmation, biochemical, cherry pick 1, flow cytometry beads | hit rate 2% among 1,300 | GST-AP2 beads, FITC arrestin peptide binding; GST-fused beta2-adaptin appendage, R879A mutant | shares compounds with Arrestin-AP2 inh | inhibition, % at 10 µM;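 active = inhibition above a set limit, roughly 3 SD of non-fluorescent compound noise, cut at about 38% in these data; inactive = inhibition at or below that limit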;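 note: loss of bead fluorescence from 50 nM FITC arrestin peptide bound to appendage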
GST-FITC bead = GST-fluorescein capture on glutathione beads, confirmation, artefact control for arrestin-AP2 inhibitor project, biochemical, cherry pick 1, flow cytometry; shares compounds with Arrestin-AP2 inh; GST-fluorescein binding to GSH beads, fluorescence, counter-screen; inhibition, % at 10 µM; hit rate 2% among 1,300; AID 588338, 2011;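 active = inhibition above 50%, about 3 SD of the inhibition seen with non-fluorescent compounds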;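 note: fluorescein maleimide labelled GST captured on 4 micron glutathione beads; higher means more loss of bead fluorescence from quenching or blocked binding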
A number is an active result.

For CCOc1ccc(NC(=O)CN2C(=O)C3CC=CCC3C2=O)cc1 (stereo not given) the results were Arrestin-AP2 inh inactive, NRP1-CendR mod inactive, ADAM10 inh inactive, ADAM17 inh inactive, CaV13 FRET inh inactive and FAS TE block inactive.
Cc1ccc(C(=O)COC(=O)CCN2C(=O)C3C4C=CC(C5CC45)C3C2=O)cc1 (stereo not given) was read as Arrestin-AP2 inh 57, NRP1-CendR mod inactive, ADAM10 inh inactive, ADAM17 inh inactive, CaV13 FRET inh inactive, FAS TE block inactive, Arr AP2 CP1 inactive and GST-FITC bead inactive.
O=C(COC(=O)c1n[nH]c2ccccc12)Nc1cccc(S(=O)(=O)N2CCOCC2)c1 was read as Arrestin-AP2 inh inactive, NRP1-CendR mod inactive, ADAM10 inh inactive, ADAM17 inh inactive, CaV13 FRET inh inactive and FAS TE block inactive.
O=C(Nc1cccc(S(=O)(=O)N2CCOCC2)c1)c1ccc(=O)[nH]c1 was read as Arrestin-AP2 inh inactive, NRP1-CendR mod inactive, ADAM10 inh inactive, ADAM17 inh inactive, CaV13 FRET inh inactive, FAS TE block inactive, Arr AP2 CP1 inactive and GST-FITC bead inactive.
`CCCCN=C(N)NC(=O)OCc1ccccc1` gave ADAM10 inh inactive and ADAM17 inh inactive.
Screening CC(C)(C)OC(=O)NC(Cc1ccccc1)C1CC(C#N)C(=O)O1 (stereo not given) returned ADAM10 inh inactive and ADAM17 inh inactive.
Cc1cc(C)c(NC(=O)CSc2cccc[n+]2[O-])c(C)c1 was read as Arrestin-AP2 inh inactive, NRP1-CendR mod inactive, ADAM10 inh inactive, ADAM17 inh inactive, CaV13 FRET inh inactive and FAS TE block inactive.
`CC(Oc1ccc(Br)cc1)C(=O)N1CCC(C(N)=O)CC1` (stereo not given) gave Arrestin-AP2 inh 59, NRP1-CendR mod inactive, ADAM10 inh inactive, ADAM17 inh inactive, CaV13 FRET inh inactive, FAS TE block inactive, Arr AP2 CP1 inactive and GST-FITC bead inactive.
For CCC1CCCCN1CCCNC(=O)C1CCC(=O)N1Cc1ccc(C)cc1 (stereo not given) the results were Arrestin-AP2 inh inactive, NRP1-CendR mod inactive, ADAM10 inh inactive, ADAM17 inh inactive, FAS TE block inactive, Arr AP2 CP1 inactive and GST-FITC bead inactive.
Screening CCCCn1c(N)c(NCC(C)C)c(=O)[nH]c1=O returned Arrestin-AP2 inh 57, NRP1-CendR mod inactive, ADAM10 inh inactive, ADAM17 inh inactive, CaV13 FRET inh inactive, FAS TE block inactive, Arr AP2 CP1 inactive and GST-FITC bead inactive.
Screening O=C(CSc1nc2ccc([N+](=O)[O-])cc2[nH]1)c1ccc2ccccc2c1 returned Arrestin-AP2 inh 106, NRP1-CendR mod inactive, ADAM10 inh inactive, ADAM17 inh inactive, CaV13 FRET inh inactive, FAS TE block inactive, Arr AP2 CP1 inactive and GST-FITC bead inactive.
For O=C(N/C(=C\c1ccc([N+](=O)[O-])cc1)C(=O)N1CCOCC1)c1ccccc1 the results were Arrestin-AP2 inh inactive, NRP1-CendR mod inactive, ADAM10 inh inactive, ADAM17 inh inactive, CaV13 FRET inh inactive and FAS TE block inactive.
`CC(=O)c1ccc(NCC(=O)N2CCN(c3ccccc3)CC2)cc1` gave Arrestin-AP2 inh inactive, NRP1-CendR mod inactive, ADAM10 inh inactive, ADAM17 inh inactive, CaV13 FRET inh inactive and FAS TE block inactive.
For CC(C)(O)C#Cc1ccc(C(=O)N2CCCC(CNS(=O)(=O)c3cccs3)C2)o1 (stereo not given) the results were Arrestin-AP2 inh 61, NRP1-CendR mod inactive, ADAM10 inh inactive, ADAM17 inh inactive, CaV13 FRET inh inactive, FAS TE block inactive, Arr AP2 CP1 inactive and GST-FITC bead inactive.
For NC(=O)Cn1cc(/C=N\NS(=O)(=O)c2ccc(Cl)cc2)c2ccccc21 the results were Arrestin-AP2 inh inactive, NRP1-CendR mod inactive, ADAM10 inh inactive, ADAM17 inh inactive, CaV13 FRET inh inactive and FAS TE block inactive.
`Cc1ccccc1S(=O)(=O)NC(=O)C1(C)CCN1C(=O)C1(c2ccc(Cl)cc2)CCC1` (stereo not given) gave NRP1-CendR mod inactive, ADAM10 inh inactive, ADAM17 inh inactive, CaV13 FRET inh inactive and FAS TE block inactive.
For O=C(NCc1cccc(C(F)(F)F)c1)c1ccc2nc([C@H]3C[C@H](O)[C@@H](CO)O3)[nH]c2c1 the results were NRP1-CendR mod inactive, ADAM10 inh inactive, ADAM17 inh inactive, CaV13 FRET inh inactive and FAS TE block inactive.
For CCOc1cccc(OCCCNCCCOC)c1 the results were Arrestin-AP2 inh 93, NRP1-CendR mod inactive, ADAM10 inh inactive, ADAM17 inh inactive, CaV13 FRET inh inactive, FAS TE block inactive, Arr AP2 CP1 inactive and GST-FITC bead inactive.
Screening COC(=O)C1=C(C(C)=O)C(c2ccc(C(=O)OC)cc2)n2nnnc2N1 (stereo not given) returned Arrestin-AP2 inh 100, NRP1-CendR mod inactive, ADAM10 inh inactive, ADAM17 inh inactive, FAS TE block inactive, Arr AP2 CP1 inactive and GST-FITC bead inactive.
O=C(Nc1cccc(S(=O)(=O)N2CCOCC2)c1)c1cc(=O)[nH]c2ccccc12 was read as Arrestin-AP2 inh inactive, NRP1-CendR mod inactive, ADAM10 inh inactive, ADAM17 inh inactive, CaV13 FRET inh inactive, FAS TE block inactive, Arr AP2 CP1 inactive and GST-FITC bead inactive.
Screening CC(c1ccccc1)n1c(Cn2ncc3ccccc3c2=O)n[nH]c1=S (stereo not given) returned Arrestin-AP2 inh 54, NRP1-CendR mod inactive, ADAM10 inh inactive, ADAM17 inh inactive, CaV13 FRET inh inactive, FAS TE block inactive, Arr AP2 CP1 inactive and GST-FITC bead inactive.
Cc1cc(O)c2c(-c3ccccc3)cc(=O)oc2c1 was read as Arrestin-AP2 inh inactive, NRP1-CendR mod inactive, ADAM10 inh inactive, ADAM17 inh inactive, CaV13 FRET inh inactive and FAS TE block inactive.
Screening Cc1ccccc1CN1CCCCC(NC(=O)c2ccccc2C(F)(F)F)C1=O (stereo not given) returned ADAM10 inh inactive and ADAM17 inh inactive.
Screening Cc1ccc(CN2CCCCC(NC(=O)Nc3ccccc3F)C2=O)cc1 (stereo not given) returned ADAM10 inh inactive and ADAM17 inh inactive.

From PubChem BioAssay
